Here are results for seven molecules from ChEMBL document CHEMBL3272270, “Potential antitumor agents. 23. 4'-(9-Acridinylamino)alkanesulfonanilide congeners bearing hydrophilic functionality” (J Med Chem, 1977).

Series [1] in a line: Half life in mouse L1210 cells allografted C3H/DBA2 F1 hybrid hybrid mouse.
A further series has as its system Mus musculus. Put plainly: Toxicity in sc implanted mouse L1210 cells allografted C3H/DBA2 F1 hybrid hybrid mouse assessed as optimum dose required to increase life span treated ip after 24 hrs after tumor inoculation and continued for 5 days. It is filed as organism-based. Conditions: in vivo. In short, it runs like this: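 10^5 L1210 cells implanted sc above the right axilla in 18.5-22.5-g C3H/DBA2 F1 hybrid mice. Ip dosing (0.2 mL per dose) ran daily for 5 days from 24 h. Dilution series at 0.18 log intervals, with the median dose set at the earlier ip L1210 optimum. Six mice per dose, one control group per six test groups. Tests were repeated until the highest dose was toxic and the lowest clearly suboptimal.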

For series [2], the system named is L1210. Put plainly: Antileukemic activity against ip implanted mouse L1210 cells in C3H/DBA2 F1 hybrid hybrid mouse assessed as increase life span treated ip after 24 hrs after tumor inoculation and continued for 5 days. Format: functional. In short, it runs like this:
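10^5 L1210 cells implanted ip in 18.5-22.5-g C3H/DBA2 F1 hybrid mice. Drug given ip from 24 h after inoculation, continuing for 5 days, each dose in 0.2 mL. Dose levels spaced at 0.18 log intervals, six mice per dose, one control group per six test groups. Read-out is life extension; 50-day survivors counted as cures.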

The subject of series [3] is L1210. Put plainly: Antileukemic activity against sc implanted mouse L1210 cells in C3H/DBA2 F1 hybrid hybrid mouse assessed as increase life span treated ip after 24 hrs after tumor inoculation and continued for 5 days. Format: functional. In short, it runs like this:
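10^5 L1210 cells implanted sc above the right axilla in 18.5-22.5-g C3H/DBA2 F1 hybrid mice. Drug given ip (0.2 mL) from 24 h for 5 days. Dilution series at 0.18 log intervals, centred on the optimum ip L1210 dose. Top dose had to show toxicity and lowest dose had to be suboptimal, otherwise the test was repeated. Read-out is life extension.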

Series [4] is described as follows: Retardation factor, Rm of the compound by reversed phase partition chromatography. Format: physicochemical.

In series [1], `Nc1ccc(Nc2c3ccccc3nc3ccccc23)cc1` yielded a half-life of 12 min.
As for `CCCS(=O)(=O)Nc1ccc(Nc2c3ccccc3nc3c(C(=O)N[C@H]4[C@@H](OC)O[C@H](CO)[C@@H](O)[C@@H]4O)cccc23)c(OC)c1.Cl`, in the series on Mus musculus, the Activity was determined as 400 mg/kg. Besides, the results for the ILS with L1210 [2] and in the series on L1210 [3] were 180% and 51%, respectively. Moreover, in series [4], the Rm is given as -0.1.
For the molecule `Br.COc1cc(NS(C)(=O)=O)ccc1Nc1c2ccccc2nc2c(CCC(N)=O)cccc12`, the Activity in the series with Mus musculus was 15 mg/kg. Further, the ILS in the series on L1210 [2] was 94%; with L1210 [3], 30%. Further, in series [4], the Rm is given as -0.17.
Turning to `COc1cc(NS(C)(=O)=O)ccc1Nc1c2ccccc2nc2c(OCCO)cccc12.Cl`, the Activity in the series on Mus musculus was found to be 5 mg/kg. In addition, the values for the ILS in the series on L1210 [2] and in the series on L1210 [3] were 112% and 28%, respectively. In series [4], this molecule yielded a Rm of 0.09.
As to `COc1cc(NS(C)(=O)=O)ccc1Nc1c2ccccc2nc2c(OCC(O)CO)cccc12.Cl` (stereo not given), the Activity in the series on Mus musculus was 17 mg/kg. Also, the ILS in the series with L1210 [2] turned out to be 123%; with L1210 [3], 43%. In series [4], this molecule returned a Rm of -0.09.
The corresponding values for `Cc1cc(NS(C)(=O)=O)ccc1Nc1c2ccccc2nc2c(OCC(O)CO)cccc12.Cl` (stereo not given) are 100 mg/kg, 110%, 41% and -0.03.
The corresponding values for `COc1cc(NS(C)(=O)=O)ccc1Nc1c2ccccc2nc2ccccc12` [AMSACRINE] are 6.7 mg/kg, 114%, 27% and 0.18.
